STAT1 blocker = reduces IFN-gamma driven STAT1 reporter signal | inhibition, % at 5.5 µM | 0.35% of 200,000 active | AID 920 | NIH 3T3 STAT1-luciferase reporter, luminescence;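 active = inhibition above a set limit, the mean inhibition across all tested compounds plus 3 SD, cut at about 34% in these data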
APP 5'UTR act = APP 5'UTR luciferase reporter activation; activation, % at 2 µM; 1% of 190,000 active; SH-SY5Y APP 5'UTR luciferase reporter, luminescence; zero percent = DMSO vehicle wells; AID 1276;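 active = activation above a set limit, based on mean plus 3 SD of controls, cut at about 140% in these data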
STAT1 act-1 = STAT1 signaling activation | NIH 3T3 STAT1-luciferase reporter, IFN-gamma, luminescence; 100% = IFN-gamma alone, no compound | activation (% of control), % at 5.5 µM | 2.6% of 200,000 active | AID 932;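 active = activation above the screen-wide mean activation plus 3 SD, cut at about 130% in these data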
STAT3 blocker = reduces IL-6 driven STAT3 reporter signal | AID 862 | 0.89% of 190,000 active | U3A cells, IL-6 STAT3-luciferase reporter, luminescence; host cell line lacks STAT1 | inhibition, % at 5.5 µM;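 active = inhibition above the mean inhibition across all screened compounds plus 3 SD, cut at about 44% in these data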
NF-kB expr up = raises NF-kB expression in human neuronal cells | fold change at 12.5 µM | 1.6% of 190,000 active | NF-kB reporter expression; stronger effect = higher value | AID 1239; in the data active = fold change above about 3.3
STAT3 act-1 = activators of IL-6 induced STAT3 signaling; U3A cells, IL-6 STAT3-luciferase reporter, luminescence; 100% = signal with IL-6 EC80 alone; activation (% of control), % at 5.6 µM; 0.91% of 190,000 active; AID 871;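 active = activation above the screen-wide mean of compound activation plus 3 SD, cut at about 130% in these data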
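Material: STAT3-luciferase reporter U3A cells; Probe or stimulus: IL-6 (33 ng/mL); Incubation: compound pre-incubation 1 h before IL-6, then 6 h stimulation at 37 °C; Technique: luminescence from STAT3-driven luciferase reporter; Evaluation: % activation versus median of IL-6-stimulated wells; Controls: IL-6-only high control.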
STAT3 act-2 = confirmation of STAT3 signaling activators; shares compounds with STAT3 act-1; U3A STAT3-luciferase reporter, IL-6 potentiation, luminescence; U3A cells lack STAT1; 100 means same as IL-6 alone; potentiation (% of control), % at 5.7 µM; 64% of 1,200 active;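 active = percent activation of the STAT3 luciferase reporter above a set limit taken from the earlier primary screen, cut at about 130% in these data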
NFkB act 2 = NF-kappaB activation in STAT3 activator counter-screen; shares compounds with STAT3 act-1; human cells, NF-kappaB reporter activation; 11% of 1,200 active; AID 1309; activation (% of control), % at 5.7 µM; in the data active = activation above about 120%;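 note: reporter induced by TNF-alpha stimulation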
STAT1 act-2 = STAT1 activation in STAT3 activator counter-screen; 13% of 1,200 active; NIH 3T3 STAT1-luciferase reporter, IFN-gamma, luminescence; AID 1318; activation (% of control), % at 5.7 µM; shares compounds with STAT3 act-1;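 active = activation above the solvent-only control well mean plus 3 SD, set per screening run, cut at about 120% in these data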
Large screens that a line does not name were inactive (follow-up assays come after a bar, where shown). Hits are enriched below; roughly 4.9% of the tested compounds scored in any of these assays.

O=C(Nc1nccs1)c1c(O)c2cccc3c2n(c1=O)CCC3	STAT3 act-1 154 | STAT3 act-2 167 | NFkB act 2 inactive | STAT1 act-2 inactive
Cc1cc(Nc2cccc(F)c2)n2c(n1)nc1ccccc12	none
O=C(N/N=C/c1ccc(O)cc1)c1[nH]c2ccc(Br)cc2c1-c1ccccc1	STAT3 act-1 143 | STAT3 act-2 inactive | NFkB act 2 165 | STAT1 act-2 inactive
Clc1ccsc1-c1ccnc(-n2cccc2)n1	STAT3 act-1 140 | STAT3 act-2 160 | NFkB act 2 inactive | STAT1 act-2 inactive
CCOC(=O)c1c(C)oc2c1cc(O)c1ccccc12	APP 5'UTR act 172, NF-kB expr up 3.3, STAT3 act-1 145 | STAT3 act-2 152 | NFkB act 2 inactive | STAT1 act-2 inactive
Cc1nn(C(=O)c2ccco2)c(C)c1Br	none
CCOc1ccc(/C=N/NC(=O)CC(=O)NCc2ccccc2)cc1	none
Cc1ccc2cccc(NC(=S)NC(=O)c3c(Br)cnn3C)c2n1	STAT3 act-1 139 | STAT3 act-2 inactive | NFkB act 2 inactive | STAT1 act-2 inactive
COC(=O)c1sc(S(=O)(=O)Nc2ccc3cn[nH]c3c2)c(C(=O)OC)c1C	STAT3 act-1 147 | STAT3 act-2 147 | NFkB act 2 inactive | STAT1 act-2 inactive
O=C(CC1NCCNC1=O)Nc1ccc2c(c1)OCO2 (centres undefined)	none
COc1ccccc1C(=O)C1CCCN(C(=O)CN2CCCCC2=O)C1 (centres undefined)	none
CCCNC(=O)CSc1nnc(-c2ccc(F)cc2)o1	none
Cc1ccc(C)c(NC(=S)c2nc3ccccc3s2)c1	STAT3 act-1 142 | STAT3 act-2 203 | NFkB act 2 127 | STAT1 act-2 130
Cc1ccc(-n2nc(C)c3c(-c4cccs4)c(C#N)c(N)nc32)cc1	STAT3 act-1 144 | STAT3 act-2 inactive | NFkB act 2 inactive | STAT1 act-2 inactive
Clc1ccccc1-c1ccc(/C=N/Nc2nncc(-c3ccccc3)n2)o1	STAT3 act-1 163 | STAT3 act-2 154 | NFkB act 2 inactive | STAT1 act-2 inactive
COc1ccc(CN(C)C2c3ccccc3-c3ccccc32)cc1	none
O=c1oc(-c2cccs2)nc2scc(-c3cccs3)c12	APP 5'UTR act 200, STAT3 act-1 140 | STAT3 act-2 inactive | NFkB act 2 inactive | STAT1 act-2 inactive
CN(C)S(=O)(=O)N(CC(=O)N1CCN(c2ccccc2F)CC1)c1ccccc1	none
CC(=O)N1CCN(c2nc3cc4c(cc3nc2NS(=O)(=O)c2ccccc2)OCCO4)CC1	none
Cc1ccsc1-c1ccnc(-n2cccc2)n1	STAT3 act-1 146 | STAT3 act-2 inactive | NFkB act 2 inactive | STAT1 act-2 inactive
COc1ccc(-n2cc(C#N)c(=O)[nH]c2=O)cc1	none
Cc1[nH]c2ccccc2c1C1=NNC(=Nc2ccc(F)cc2)SC1	none
COc1ccc(C(=O)Nn2c(SCC(=O)c3ccc(Cl)cc3)nc3ccccc3c2=O)cc1	none
CCn1c(NC(=O)c2cccs2)nc2ccccc21	STAT3 act-1 146 | STAT3 act-2 inactive | NFkB act 2 inactive | STAT1 act-2 inactive
COc1ccccc1NC(=O)Cc1noc(CSc2nnc(C)n2C)n1	none
CC1SC2(NC1=O)C1CC3CC(C1)CC2C3 (centres undefined)	none
CN1CCN(c2ccccc2NC(=O)c2cc3ccccc3o2)CC1	STAT3 act-1 144 | STAT3 act-2 inactive | NFkB act 2 inactive | STAT1 act-2 inactive
CC1CCC(C(C)C)C(OC(=O)Cn2c(-c3ccc(F)cc3)[n+](C)c3ccccc32)C1 (centres undefined)	none
Cc1csc(=Nc2ccccc2)n1C	none
O=C(Nc1ccc(N2CCN(C(=O)c3ccccc3)CC2)c(Cl)c1)c1ccco1	none
c1ccc2cc(-c3cc4ccccn4c3)ccc2c1	STAT3 act-1 177 | STAT3 act-2 inactive | NFkB act 2 inactive | STAT1 act-2 inactive
O=S(=O)(c1ccc(Br)cc1)N1CCN(c2cc(-c3ccccc3)nc3ncnn23)CC1	STAT3 act-1 145.8 | STAT3 act-2 inactive | NFkB act 2 inactive | STAT1 act-2 inactive
CC(=O)Nc1nc2ccccc2[nH]1	none
O=C(CN1CCNCC1)Nc1ccc(Oc2ccccc2)cc1	STAT3 act-1 141 | STAT3 act-2 139 | NFkB act 2 inactive | STAT1 act-2 inactive
COc1ccc(-c2csc(N(CCc3ccccc3)C(=O)COc3ccccc3)n2)cc1	none
CCc1ccc(OCC(=O)N/N=C2\CC(=O)c3ccccc32)cc1	STAT3 act-1 146 | STAT3 act-2 inactive | NFkB act 2 inactive | STAT1 act-2 inactive
O=c1c2ccccc2ncn1Cc1ccco1	STAT3 act-1 147 | STAT3 act-2 145 | NFkB act 2 inactive | STAT1 act-2 inactive
O=S(=O)(c1ccc(Br)cc1)N1CCN(c2ccc3nnc(-c4ccccc4)n3n2)CC1	STAT3 act-1 167 | STAT3 act-2 144 | NFkB act 2 inactive | STAT1 act-2 inactive
Cc1ccc(C2=CC(c3cccs3)n3nnnc3N2)cc1 (centres undefined)	STAT3 act-1 147 | STAT3 act-2 inactive | NFkB act 2 inactive | STAT1 act-2 inactive
CC1CC(=O)C2=C(C1)Nc1ccccc1SC2c1ccc(F)cc1 (centres undefined)	none
COc1cc(OC)cc(-c2nc3ccccc3s2)c1	STAT3 act-1 203.0 | STAT3 act-2 179.8 | NFkB act 2 127.1 | STAT1 act-2 138.7
COc1ccc(/C=C/C(=O)c2cc(F)ccc2OC(=O)c2ccccc2C)cc1OC	STAT3 act-1 143 | STAT3 act-2 inactive | NFkB act 2 156 | STAT1 act-2 inactive
C/C=C/c1ccc(OCC(=O)OCc2csc(Nc3ccc(C)cc3)n2)c(OC)c1	none
O=C(NC(=S)Nc1nc(-c2ccccc2)cs1)c1ccco1	STAT3 act-1 139 | STAT3 act-2 140 | NFkB act 2 inactive | STAT1 act-2 inactive
COc1ccc(C(=O)C2CCCN(Cc3c[nH]c4ccccc34)C2)c(OC)c1 (centres undefined)	STAT3 act-1 142 | STAT3 act-2 141 | NFkB act 2 inactive | STAT1 act-2 inactive
Cc1nn(-c2ccccn2)c(C)c1Oc1ccccc1O	none
O=C(Nc1ccccc1)ON=C1CCCC1	none

From PubChem BioAssay
